Consider two compounds from ChEMBL document CHEMBL1150122, “A new cytotoxic epothilone from modified polyketide synthases heterologously expressed in Myxococcus xanthus” (J Nat Prod, 2002).

Molecules are shown by their SMILES. Active and inactive are the calls of the source. No cut-off for these calls is given here.

The subject of test [1] is HL-60. Put plainly: Cytotoxicity against mitoxantrone-resistant human HL60 cells after 3 days by SRB assay. Type of test: functional, cell-based. Particulars: HL-60, 72 h. The method, boiled down:
(§1)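 Cells kept in RPMI 1640 with 10% FBS and 2 mM L-glutamine, 37 °C, 5% CO2. Trypsinized cells seeded at 5000–7500 per well; compound added 20 h later across 0.001–1000 nM in growth medium. After 3 days, fixed with 10% TCA (4 °C, 1 h), stained 0.2% SRB/1% acetic acid 20 min, dye extracted with 10 mM Tris base, absorbance read at 515 nm.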

Test [2] concerns CCRF-CEM. Description: Cytotoxicity against human CCRF-CEM cells after 3 days by SRB assay. Type of test: functional, cell-based. Particulars: 72 h. The method, boiled down: as §1
For orientation: Sulforhodamine B stains cellular protein and so reports cell mass.

The next test has as its system NCI-H460. Description: Cytotoxicity against human NCI-H460 cells after 3 days by SRB assay. In kind it is functional, cell-based. The note with it: NCI-H460, 72 h. The method, boiled down:
as §1

Test [3] concerns CCRF-CEM. Put plainly: Cytotoxicity against camptothecin-resistant human CCRF-CEM cells after 3 days by SRB assay. Type of test: functional, cell-based. The note with it: 72 h. The method, boiled down:
as §1

In another test the test system is SF-268. Put plainly: Cytotoxicity against human SF268 cells after 3 days by SRB assay. In kind it is functional, cell-based. The note with it: SF-268, 72 h. The method, boiled down: as §1
Test [4] relates to HL-60. Description: Cytotoxicity against human HL60 cells after 3 days by SRB assay. In kind it is functional, cell-based. The note with it: HL-60, 72 h. The method, boiled down: as §1
The test system of another test is MCF7. Put plainly: Cytotoxicity against human MCF7 cells after 3 days by SRB assay. In kind it is functional, cell-based. The note with it: MCF7, 72 h. The method, boiled down:
as §1

A further test deals with NCI/ADR-RES. Put plainly: Cytotoxicity against human NCI/ADR-RES cells after 3 days by SRB assay. In kind it is functional, cell-based. The note with it: 72 h. The method, boiled down: as §1
In a further test the target is Tubulin (Homo sapiens) (UniProt P68371+Q9H4B7+P0DPH7+P68366+Q13509+Q71U36+P04350+Q3ZCM7+P07437+P68363+Q9BQE3+Q6PEY2+Q13885+Q9BVA1+Q9BUF5). Description: […] in human MCF7 cells at 1 uM after 2 hrs by SDS-PAGE. In kind it is cell-based. The method, boiled down: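 Confluent MCF-7 cells in 35 mm dishes treated with 1 μM compound for 0, 1 and 2 h at 37 °C. Lysates spun 18000g, 12 min, to separate soluble tubulin (supernatant) from polymerized tubulin (pellet).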

On to `C/C1=C/C[C@@H](/C(C)=C/c2csc(C)n2)OC(=O)C[C@H](O)C(C)(C)C(=O)[C@H](C)[C@@H](O)[C@@H](C)CCC1` [EPOTHILONE D], for which the IC50 – broadly, the concentration that inhibits the measured activity by half – was determined as 10 nM with HL-60 [1]; 22 nM in the test with CCRF-CEM [2]; 8 nM in the test with NCI-H460; 15 nM in the test with CCRF-CEM [3]; 14 nM with SF-268; 8 nM in the test on HL-60 [4]. Also, the IC50 with MCF7 was 8 nM; with NCI/ADR-RES, 30 nM.

Consider `CC1=C/C[C@@H](/C(C)=C/c2csc(C)n2)OC(=O)C[C@H](O)C(C)(C)C(=O)[C@H](C)[C@@H](O)[C@@H](C)C\C=C\1`, for which the IC50 with HL-60 [1] was 18 nM; in the test on CCRF-CEM [2], 23 nM; in the test with NCI-H460 it was 34 nM; in the test on CCRF-CEM [3], 11 nM; in the test with SF-268, 40 nM; in the test with HL-60 [4], 25 nM. The values for the IC50 with MCF7 and in the test on NCI/ADR-RES were 28 nM and 35 nM, respectively. Further, the result at Tubulin (Homo sapiens) was Active.
